The source of these data is PubChem BioAssay AID493091 (Sanford-Burnham Center for Chemical Genomics, 2011).

Out of some 340,000 compounds screened, about 3,000 (0.88%) were called active. The entries come from a sample that favours actives as a whole. Unmarked numbers belong to inactive results.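 The calls were made as follows: active = inhibition above about 50% at 20 µM (limit read from the data); inactive = the rest.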

Sequence of Carboxy-terminal domain RNA polymerase II polypeptide A small phosphatase 1 (Homo sapiens) (Q9GZU7 76-261 limits assumed): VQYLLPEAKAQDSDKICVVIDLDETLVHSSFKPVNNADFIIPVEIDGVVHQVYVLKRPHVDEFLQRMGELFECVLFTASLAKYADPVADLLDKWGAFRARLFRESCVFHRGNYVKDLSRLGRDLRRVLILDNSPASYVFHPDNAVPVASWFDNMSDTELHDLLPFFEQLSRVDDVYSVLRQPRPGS

The target of the assay is Carboxy-terminal domain RNA polymerase II polypeptide A small phosphatase 1 (Homo sapiens) (UniProt Q9GZU7). The assay can be described thus: inhibition of human SCP1 dephosphorylation activity – biochemical, colorimetric, uHTS, primary screen (AID 493091).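 Also: plate controls were DMSO wells with enzyme for no effect and wells lacking enzyme for full effect.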 The settings on record: Recombinant Scp1, phosphopeptide, malachite green phosphate absorbance; at 20 µM; active compounds read high. In a few lines:
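Test system: SCP-1 catalytic domain; Buffer or medium: Acidic Tris acetate buffer with magnesium and detergent; Also added: Phosphorylated 17-residue peptide substrate; Compound: single 20 µM dose, 1% DMSO; Schedule: enzyme reaction 45 min at room temperature, colour 5 min, stabilisation 30 min; Signal: Phosphate-binding colour reagent, absorbance read at 630 nm.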
On to `Cc1nnc(SCC(=O)Nc2ccc(S(=O)(=O)Nc3ccc(Cl)nn3)cc2)s1`, for which the inhibition (in general, the change of the read-out against control, counted positive when it falls) is 79.2% (active).

On to `CCCCCN1CC(O)=C(c2nc(-c3ccc(Cl)cc3)cs2)C1=N`, for which the inhibition was 94.9% (active).

As to `CCOC(=O)C1=C(C)c2ccccc2OC1(C)C(=O)OCC` (configuration not stated), the inhibition is 70.1% (active).

For `COc1ccc(N2CCN(C(=O)CSc3nc4cc(OC)c(OC)cc4cc3C#N)CC2)cc1`, the inhibition was 67.5% (active).

As for `Nc1ccccc1SC(C[N+](=O)[O-])c1ccccc1` (configuration not stated), the inhibition is 2.72%.

Take `COc1ccc(N2CCN(C(=O)CSc3nnc4ncccn34)CC2)cc1`: the inhibition was -6.4%.

As for `CC(C)NC(=O)NC(=O)COC(=O)c1ccc(NC(=O)CC#N)cc1`, the inhibition was -2.24%.

For `CCc1ccc(NC(=O)CS(=O)CC(=O)NCCCc2ccccc2)cc1` (configuration not stated), the inhibition was 93.4% (active).

On to `COc1ccc(OC)c(NC(=O)CSc2nc(-c3ccccc3)cc(=O)[nH]2)c1`, for which the inhibition was 81.5% (active).

Turning to `O=C1c2ccccc2S(=O)(=O)N1Cc1c(F)cccc1Cl`, the inhibition was -6.43%.

For `CCOC(=O)N1CCN(c2c(NCCN3CCN(c4ccccc4F)CC3)c(=O)c2=O)CC1`, the inhibition was -8.45%.

Take `CNc1[nH]ncc1[N+](=O)[O-]`: the inhibition was -7.97%.

Turning to `COC(=O)c1cc(S(=O)(=O)Nc2ccc(C)c(F)c2)c[nH]1`, the inhibition is -3.42%.

On to `Cc1ccsc1C(=O)NNC(=O)COc1ccc(Br)cc1`, for which the inhibition is -2.35%.

As to `Cc1ccc(C(=O)NNc2ncnc3ccccc23)cc1`, the inhibition is 5.78%.

`C=C(C)C(=O)Nc1cccc(C2=NOC3(C2)C[C@H](C(N)=O)N(C(=O)C(c2ccccc2)c2ccccc2)C3)c1` (some centres not stated): the inhibition was 70.2% (active).

On to `CCn1ncc(CNC(=O)C2(C)CC2(Br)Br)c1C` (configuration not stated), for which the inhibition is -6.32%.

Take `C[n+]1ccc(C(=O)NCc2ccccc2)cc1`: the inhibition was 92.7% (active).

On to `O=C(Nc1cccnc1Oc1ncnc2cc(Cl)ccc12)c1ccc(F)cc1`, for which the inhibition was -6.88%.

Consider `Cc1nc2ccc(C(=O)N(C)CC3CCCN(CCc4ccc(Cl)cc4)C3)cc2[nH]1` (configuration not stated), for which the inhibition was -5.73%.

For the molecule `O=C(CSc1ncn[nH]1)Nc1ccnc2ccccc12`, the inhibition was -9.75%.

On to `CCOC(=O)C1CCCN(C(=O)CN(c2ccc(OC)cc2)S(=O)(=O)c2c(C)noc2C)C1` (configuration not stated), for which the inhibition was 57.4% (active).

As to `S=C(NCc1ccco1)NCc1ccccc1Cl`, the inhibition was -4.7%.

Consider `CCC(C)N1CC(=O)N2Cc3[nH]c4ccccc4c3C[C@H]2C1=O` (some centres not stated), for which the inhibition is -3.96%.

Take `Cc1ccccc1CSc1nnc(-c2ccccn2)n1N`: the inhibition is -3.67%.

In the case of `Cc1ccc(C(=O)Nc2sc(Cc3ccc4c(c3)OCO4)c(C)c2C(N)=O)cc1`, the inhibition was -8.44%.

In the case of `Cc1ccc(S(=O)(=O)c2c[nH]c3ccc(Cl)cc3c2=O)cc1`, the inhibition is 30.5%.

For the molecule `Cc1sc2nc(CSCC(=O)NC3CCCCC3)[nH]c(=O)c2c1C`, the inhibition was 1.62%.

In the case of `COc1ccccc1N1CCN(C(=O)c2cc(=O)c3cc(C)cc(C)c3o2)CC1`, the inhibition is -7.13%.

Regarding `Cc1cc(C)nc(SCc2cn3c(C)cc(C)nc3n2)n1`, the inhibition was -3.52%.

Regarding `CCN(Cc1cc2cc(C)ccc2[nH]c1=O)S(=O)(=O)c1ccccc1`, the inhibition was -4.68%.

Take `COc1cccc(Cn2cc(/C=N/NC(=O)c3cc(O)cc(O)c3)c3ccccc32)c1`: the inhibition was -15.4%.

For `O=C(Nc1nnc(SCc2ccccc2Cl)s1)c1cccc([N+](=O)[O-])c1`, the inhibition was -14%.

As to `COC(=O)Cc1c(-c2[nH]c3ccccc3c2CC(=O)OC)[nH]c2ccccc12`, the inhibition is -13.3%.

As to `COc1ccc(/C=C/C2=CC(C)(C)NC(=S)N2)c(OC)c1`, the inhibition is -2.22%.

For the molecule `Cc1ccc(C2(C)NC(=O)N(CC(=O)Nc3ccccc3C(=O)N3CCCCC3)C2=O)cc1` (configuration not stated), the inhibition is 65.5% (active).

Turning to `CC1(C)CCc2nc(SCc3ccccc3)c(C#N)cc2C1`, the inhibition was -11.5%.

In the case of `Cc1noc(C)c1NC(=O)Nc1ccc2c(c1)C(=O)N([C@H](C)CO)C[C@H](C)[C@@H](CN(C)C(=O)Nc1ccccc1)O2`, the inhibition is 35.8%.

As for `CN(c1ccccc1)S(=O)(=O)c1ccc(Cl)c(C(=O)OCC(=O)NCc2ccco2)c1`, the inhibition was 81.1% (active).

In the case of `O=C1N/C(=C/c2cccn2-c2ccccc2)C(=O)N1c1cccc(Cl)c1`, the inhibition was -4.36%.

Turning to `Cc1ccc(C(=O)N/N=C/c2cccc3ccccc23)cn1`, the inhibition is 0.35%.

As to `CC1CCCCC1NC(=O)c1cn(C)c2ccc(S(=O)(=O)N3CCOCC3)cc2c1=O` (configuration not stated), the inhibition was -8.17%.

For `COc1ccc(NC(=O)c2ccco2)cc1NC(=O)c1ccc(C#N)cc1F`, the inhibition is 6.99%.

As for `O=C(c1ccc(F)cc1)N1CCCC(C(=O)N2CCCCC2)C1` (configuration not stated), the inhibition was -6.52%.

Consider `N#Cc1c(-c2cccs2)nc(SCC(=O)c2ccc(Br)cc2)[nH]c1=O`, for which the inhibition was 64.9% (active).

With `CCN1/C(=C\c2ccc3ccccc3[n+]2CC)Sc2cc(C)ccc21`, the inhibition is 21.8%.

For `S=C(NCc1ccc2c(c1)OCO2)NCc1ccco1`, the inhibition was -10.4%.

For the molecule `O=C(COC(=O)c1ccc(O)cc1)Nc1nccs1`, the inhibition is -1.45%.

For the molecule `Cc1ccn2c(=O)nc(SCC(=O)NCc3ccc(F)cc3)nc2c1`, the inhibition was 16.3%.

In the case of `CCOc1cc(C(=O)O)ccc1OCCOc1ccccc1`, the inhibition is 6.63%.

As to `C#CCOCCOCCOCCNc1nc(N2CCN(C(=O)CCCCCCCCCCNC(=O)[C@H](CCCCN)n3cc(C)nn3)CC2)nc(N2CCN(C(=O)CCCCCCCCCCNC(=O)[C@H](CO)n3cc(CCCSC)nn3)CC2)n1`, the inhibition was 26.8%.

For the molecule `COC(=O)CSc1ccc2nnc(CCNS(=O)(=O)c3ccc(C)cc3)n2n1`, the inhibition is -10.5%.
